# Assay outcomes as filed in PubChem BioAssay.
# NPY1 pot ag: NPY-Y1 receptor potentiators or agonists, primary screen, cell-based; AID 1304, 2008; hit rate 0.37% among 220,000; NPY-Y1 expressing cells, potentiator/agonist activation; Neuropeptide Y receptor type 1 (Homo sapiens), P25929; activation, % at 3.6 µM; in the data active = activation above about 33%, passing the limit was not always enough;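 note: cells stimulated with NPY at EC10 then isoproterenol at EC100; 0% = low agonist plus stimulus and 100% = saturating agonist plus stimulus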
# NPY Y1 blocker: NPY-Y1 receptor antagonists, primary screen, cell-based; inhibition, % at 3.6 µM; HEK293-CNG Y1 cells, membrane potential fluorescence; NPY at EC95, then isoproterenol; hit rate 1% among 200,000; AID 1040, 2008; Neuropeptide Y receptor type 1 (Homo sapiens), P25929;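 active = inhibition above the campaign mean inhibition of all tested compounds plus 3 SD, cut at about 20% in these data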;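 note: 0% = DMSO wells given NPY plus isoproterenol and 100% = isoproterenol alone without NPY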
#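 Material: HEK293 Y1/CNG channel cell line; also added: NPY (25 nM), isoproterenol (1 µM), Ro 20-1724 (25 µM); doses: one concentration, 3.6 µM, in 0.4% DMSO; schedule: compound incubation 1 h at room temperature, readout 45 min post-stimulation; technique: membrane potential fluorescence; measure: fluorescence ratio normalized to % inhibition between controls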
# NPY2 pot ag: NPY-Y2 potentiators or agonists, primary screen, cell-based; Neuropeptide Y receptor type 2 (Homo sapiens), P49146; cells expressing NPY-Y2, potentiator/agonist read-out; activation, % at 3.6 µM; hit rate 0.45% among 220,000; AID 1359, 2008; in the data active = activation above about 27%;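 note: cells stimulated with NPY near EC25 plus isoproterenol at EC100; 0% = vehicle plus submaximal agonist and 100% = vehicle plus saturating agonist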
# Target sequence (P49146 whole entry, looked up): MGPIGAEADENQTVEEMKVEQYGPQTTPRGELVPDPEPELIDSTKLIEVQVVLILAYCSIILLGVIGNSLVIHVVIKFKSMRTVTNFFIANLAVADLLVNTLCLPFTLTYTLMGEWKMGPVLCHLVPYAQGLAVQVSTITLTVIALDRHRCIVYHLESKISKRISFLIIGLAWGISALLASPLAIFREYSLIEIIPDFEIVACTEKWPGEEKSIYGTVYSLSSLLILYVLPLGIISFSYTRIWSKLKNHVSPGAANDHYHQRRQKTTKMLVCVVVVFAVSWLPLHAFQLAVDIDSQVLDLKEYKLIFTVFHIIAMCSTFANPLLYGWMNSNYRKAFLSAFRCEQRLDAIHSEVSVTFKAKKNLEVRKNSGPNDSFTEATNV
# NPY Y2 blocker: NPY-Y2 receptor antagonists, primary screen, cell-based. AID 793, 2007. hit rate 0.99% among 140,000. NPY-Y2 expressing cells, antagonist mode. Neuropeptide Y receptor type 2 (Homo sapiens), P49146. inhibition, % at 2.7 µM;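 note: 0% = vehicle with agonist challenge and 100% = reference antagonist with challenge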
# NPY-Y1 ant conf: NPY-Y1 receptor antagonists, retest of hits, confirmation, HEK293-CNG cells, membrane potential fluorescence, triplicate. cAMP; NPY challenge against isoproterenol-raised cAMP. AID 1254, 2008. inhibition, % at 3.6 µM. hit rate 21% among 1,200. shares compounds with NPY Y1 blocker; in the data active = inhibition above about 20%;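 note: 0% = vehicle with agonist plus stimulus and 100% = stimulus alone without agonist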
# NPY-Y2 antag ct: NPY-Y2 receptor antagonists, selectivity check, confirmation, counter-screen for NPY-Y1 antagonist project, HEK293-CNG cells, membrane potential fluorescence, triplicate; shares compounds with NPY Y1 blocker; antagonism; cells given NPY, then isoproterenol; inhibition, % at 3.6 µM; hit rate 28% among 1,200; AID 1255, 2008;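 note: 0% = DMSO with agonist challenge and 100% = reference antagonist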
# * hit, by the source's call; . = not tested or not shown. Sampled rows, rich in hits. Any-hit rate of the full collection: about 1.8%. Cut-off read from the data, not from the text of the source, unless noted: active = inhibition above about 17%; inactive = the rest.
SMILES,NPY1 pot ag,NPY Y1 blocker,NPY2 pot ag,NPY Y2 blocker,NPY-Y1 ant conf,NPY-Y2 antag ct
CCN1C(=O)/C(=C\c2nc3ccccc3c(=O)n2-c2ccccc2)c2ccccc21,-27,5,-5,0,.,.
CCCCNC1C(CC)C(CCC)C(C#N)(C#N)C1(C#N)C#N (centres undefined),13,-1,-4,6,.,.
O=C(CSCc1nc2ccccc2[nH]1)N1CCN(c2cccc(Cl)c2)CC1,-8,21*,-17,-2,4,4
COc1cc2c(cc1OC)C(c1cccs1)N(C(=S)NC(C)C)CC2 (centres undefined),-12,30*,-12,.,10,5
COc1ccc(CCNS(=O)(=O)c2ccc(OC)cc2)cc1,-8,23*,-29,8,10,7
CCCN1C(=O)NC2(O)C(=O)c3ccccc3C12O (centres undefined),-11,6,11,-3,.,.
CCCc1nn2c(N)c(/C=C3\C=Nc4ccccc43)c(=O)nc2s1,11,-1,11,5,.,.
CC1Cc2ccccc2N1CC(=O)NCc1ccc2c(c1)OCO2 (centres undefined),-6,7,-1,2,.,.
Cc1nc2cc(N3CCCCC3)c(NC(=O)c3cccnc3)cc2c(=O)n1Cc1ccccc1,-77,23*,-26,6,8,9
Cc1ccnc(N2CCN(C(=O)CSc3nc4ccccc4nc3N3CCC(C)CC3)CC2)c1,-1,24*,-8,.,10,8
COc1ccc(C2CC(c3ccc4ccccc4c3)=NN2C(=O)CNC2CCCCC2)cc1 (centres undefined),5,30*,15,.,37*,33*
O=C(C[n+]1ccc(C(=O)NCCCO)cc1)c1cccc(Br)c1,-6,.,3,.,.,.
Cc1ccccc1OCCNC(=O)/C=C/c1ccc([N+](=O)[O-])cc1,-14,20*,-6,8,10,10
N#CCSc1nnc(COc2cccc3ccccc23)n1-c1ccccc1,31,2,8,15,.,.
CCCCN(CCCC)CC(O)COc1ccccc1C(=O)Nc1ccccc1 (centres undefined),-22,46*,-26,.,18,18*
CNC(=O)COC(=O)c1ccccc1NC(=O)c1ccco1,14,.,10,.,.,.
CCOC(=O)CN1C(=O)N[C@H](c2ccc(Br)cc2)C(C(C)=O)=C1C,-16,24*,-9,11,4,6
COc1cc(C(=O)N/N=C/c2sccc2C)cc(OC)c1OC,1,50*,-5,.,3,12
O=C(NC1=C(Nc2ccc(Cl)cc2)C(=O)c2ccccc2C1=O)c1ccccc1,-9,2,4,-4,.,.
Cc1ccccc1-n1nnnc1SCC(=O)NCC1CCCO1 (centres undefined),0,1,-2,.,.,.
CCCNNC(=O)C(O)(c1cccc(C)c1)c1cccc(C)c1,-11,26*,-1,10,2,7
CCOC(=O)c1c(NC(=O)Cc2cccs2)sc(C)c1C,-52,21*,-17,7,3,3
Cc1ccccc1OCc1nc2ccccc2c(=O)n1NC(=O)c1ccco1,-26,20*,-21,4,8,9
COc1ccc(OCC(O)CN2CCN(c3ccccc3)CC2)cc1 (centres undefined),-7,8,-10,.,.,.
Cc1ccc(C(C)C)c(OCCCN2C(=O)NC(C)(C)C2=O)c1,-4,-2,-8,3,.,.
SMILES,NPY1 pot ag,NPY Y1 blocker,NPY2 pot ag,NPY Y2 blocker,NPY-Y1 ant conf,NPY-Y2 antag ct
COc1ccc(CN(CC2CCCO2)C(=O)c2cc3ccccc3oc2=O)cc1 (centres undefined),3,37*,5,.,0,1
NNC(=O)Cn1c(-c2nonc2N)nc2ccccc21,-19,-1,-10,.,.,.
CCCC(C)C(=O)Nc1nc(C)c(-c2csc(Nc3ccccc3OC)n2)s1 (centres undefined),2,24*,-14,9,13,6
Cc1c(C)n(Cc2ccccc2)c2ccc(C(=O)OCCCN(C)C)cc12,-5,22*,-14,.,29*,37*
CC1CC(=O)NN=C1c1cccs1 (centres undefined),-44,.,-50,.,.,.
Cc1ccc(Cn2nc(-c3ccccc3)nc2-c2ccccc2)cc1,-13,25*,-30,14,13,11
CCC(C)Sc1nc2c(c(=O)[nH]1)C(c1cccs1)C1=C(CCCC1=O)N2 (centres undefined),7,22*,1,.,3,9
COc1ccc(F)cc1C(=O)C1CCCN(Cc2cccn2-c2ccccn2)C1 (centres undefined),-29,35*,-27,.,23*,20*
O=C(COc1ccccc1C(=O)NCC1CCCO1)Nc1ccc(Br)cc1 (centres undefined),10,-3,0,.,.,.
Fc1ccc(/C=N/n2c(-c3cccs3)n[nH]c2=S)cc1,-25,1,-17,2,.,.
CCCCOC(=O)c1ccc(NC(=O)c2c(Cl)ccc(Cl)c2OC)cc1,-33,24*,-21,8,17,14
O=C(O)c1ccc(OCCOc2ccccc2)cc1,10,.,-4,.,.,.
O=C(Cc1ccccc1)Nc1c2c(nn1-c1cccc(Cl)c1)CS(=O)(=O)C2,-13,22*,-16,9,17,8
Cc1c(Nc2scc(-c3ccccc3)[n+]2-c2ccccc2)c(=O)n(-c2ccccc2)n1C,22,5,12,.,.,.
